According to ChEMBL document CHEMBL3797149, “1-Sulfonyl-6-Piperazinyl-7-Azaindoles as potent and pseudo-selective 5-HT6 receptor antagonists” (Bioorg Med Chem Lett, 2016):

Experiments:
[1] = Kinetic solubility in sorensen buffer at pH 7.4 incubated for 1 hr by UV-Visible spectrophotometry; assay type: physicochemical; conditions: read-out: Kinetic_solubility
D(2) dopamine receptor = D(2) dopamine receptor (Homo sapiens, UniProt P14416); assay: Displacement of [3H]NMSP from human dopamine D2S receptor expressed in CHO cell membrane incubated for 1 hr by scintillation counting method; assay type: cell membranes
D(2) dopamine receptor, sequence (P14416 whole entry): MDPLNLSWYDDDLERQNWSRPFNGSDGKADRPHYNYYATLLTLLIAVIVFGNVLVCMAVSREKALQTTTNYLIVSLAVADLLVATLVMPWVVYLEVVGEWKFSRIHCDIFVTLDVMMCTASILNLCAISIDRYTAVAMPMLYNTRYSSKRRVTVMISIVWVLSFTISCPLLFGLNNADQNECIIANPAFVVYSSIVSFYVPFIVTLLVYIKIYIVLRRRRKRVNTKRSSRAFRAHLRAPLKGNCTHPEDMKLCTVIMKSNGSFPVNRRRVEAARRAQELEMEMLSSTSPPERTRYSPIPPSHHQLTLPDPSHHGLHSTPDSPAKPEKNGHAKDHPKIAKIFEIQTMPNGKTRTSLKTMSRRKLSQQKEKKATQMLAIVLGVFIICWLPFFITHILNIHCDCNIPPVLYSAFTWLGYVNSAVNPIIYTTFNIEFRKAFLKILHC
Method in brief: (§1)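 Competition binding: [3H]-LSD displacement for 5-HT6 and [3H]-NMSP displacement for D2. Eight compound concentrations, 5 × 10^-6 to 5 × 10^-13 M, each tested in triplicate. Affinity is reported as Ki.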

[2] = target: 5-hydroxytryptamine receptor 6 (Homo sapiens, UniProt P50406); assay: Displacement of [3H]LSD from human 5HT6 receptor in HEK293 cell membrane incubated for 1 hr by scintillation counting method; assay type: cell membranes; method in brief: as §1
5-hydroxytryptamine receptor 6, sequence (P50406 whole entry): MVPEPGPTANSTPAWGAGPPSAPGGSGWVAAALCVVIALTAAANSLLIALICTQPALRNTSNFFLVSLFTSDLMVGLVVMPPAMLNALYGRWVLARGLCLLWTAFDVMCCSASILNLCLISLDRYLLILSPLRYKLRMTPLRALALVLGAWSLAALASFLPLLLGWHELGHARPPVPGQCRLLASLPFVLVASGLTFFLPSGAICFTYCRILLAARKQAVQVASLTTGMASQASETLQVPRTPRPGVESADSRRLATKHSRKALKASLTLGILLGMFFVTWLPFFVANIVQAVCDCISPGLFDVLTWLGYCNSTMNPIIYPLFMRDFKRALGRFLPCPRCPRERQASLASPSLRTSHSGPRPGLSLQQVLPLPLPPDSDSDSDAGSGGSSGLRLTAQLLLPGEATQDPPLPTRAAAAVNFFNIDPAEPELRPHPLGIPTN

CHO = assay: Selectivity ratio of Ki for human dopamine D2S receptor expressed in CHO cell membrane to Ki for human 5HT6 receptor in HEK293 cell membrane; assay type: cell-based
Method in brief: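 Ki values come from in-house competition binding: [3H]-LSD displacement at 5-HT6 and [3H]-NMSP displacement at D2. Compounds were tested at eight concentrations from 5×10^-6 to 5×10^-13 M in triplicate. The ratio is D2 Ki divided by 5-HT6 Ki.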

solubility kinetic at 1 h [1] | Ki (D(2) dopamine receptor) | Ki [2] | SMILES | Ratio Ki (CHO)
14 µg/mL |  |  | CC(C)CS(=O)(=O)n1ccc2c(-c3ccc(C(F)(F)F)cc3)cc(N3CCN(C)CC3)nc21.Cl | 
 | 1230 nM | 54 nM | CN1CCN(c2cc(-c3ccc(C(F)(F)F)cc3)c3ccn(S(C)(=O)=O)c3n2)CC1 | 22
 | 382 nM | 5 nM | CC(C)CS(=O)(=O)n1ccc2c(-c3ccc4[nH]ccc4c3)cc(N3CCN(C)CC3)nc21 | 76
 | 614 nM | 11 nM | CCc1ccc(-c2cc(N3CCN(C)CC3)nc3c2ccn3S(=O)(=O)CC(C)C)cc1 | 56
 | 25 nM | 6 nM | CC(C)S(=O)(=O)n1ccc2c(-c3ccc(C(F)(F)F)cc3)cc(N3CCN(C)CC3)nc21 | 4
 | > 2000 nM | 87 nM | CC(C)CS(=O)(=O)n1ccc2c(-c3cnn(C)c3)cc(N3CCN(C)CC3)nc21 | > 23
 | 108 nM | 22 nM | CC(C)CS(=O)(=O)n1ccc2c(-c3ccc(O)cc3)cc(N3CCN(C)CC3)nc21 | 5
 | > 2000 nM | 231 nM | CC(C)CS(=O)(=O)n1ccc2c(-c3ccc(=O)[nH]c3)cc(N3CCN(C)CC3)nc21 | > 8
11 µg/mL |  |  | CC(C)CS(=O)(=O)n1ccc2c(-c3ccc(C(F)(F)F)cc3)cc(N3CCN(C)CC3)nc21.O=C(O)C(O)C(O)C(=O)O | 
65 µg/mL |  |  | Br.CC(C)CS(=O)(=O)n1ccc2c(-c3ccc(C(F)(F)F)cc3)cc(N3CCN(C)CC3)nc21 | 
 | 113 nM | 24 nM | CC(C)CS(=O)(=O)n1ccc2c(-c3ccccc3C(F)(F)F)cc(N3CCN(C)CC3)nc21 | 5
 | 630 nM | 48 nM | CC(C)CS(=O)(=O)n1ccc2c(-c3cccc(C(F)(F)F)c3)cc(N3CCN(C)CC3)nc21 | 13
 | 22 nM | 2 nM | COc1ccc(-c2cc(N3CCN(C)CC3)nc3c2ccn3S(=O)(=O)CC(C)C)cc1 | 9
20 µg/mL |  |  | CC(C)CS(=O)(=O)n1ccc2c(-c3ccc(C(F)(F)F)cc3)cc(N3CCN(C)CC3)nc21.O=C(O)/C=C/C(=O)O | 
 | > 2000 nM | 7 nM | CN1CCN(c2cc(-c3ccc(C(F)(F)F)cc3)c3ccn(S(=O)(=O)C4CCOCC4)c3n2)CC1 | > 285
 | > 2000 nM | 129 nM | Cc1noc(C)c1-c1cc(N2CCN(C)CC2)nc2c1ccn2S(=O)(=O)CC(C)C | > 15
 | > 2000 nM | > 2000 nM | CC(C)CS(=O)(=O)n1ccc2c(-c3ccc(C(=O)N(C)C)cc3)cc(N3CCN(C)CC3)nc21 | 
 | 52 nM | 8 nM | COCCS(=O)(=O)n1ccc2c(-c3ccc(C(F)(F)F)cc3)cc(N3CCN(C)CC3)nc21 | 6
14 µg/mL |  |  | CC(C)CS(=O)(=O)n1ccc2c(-c3ccc(C(F)(F)F)cc3)cc(N3CCN(C)CC3)nc21.O=C(O)CC(O)(CC(=O)O)C(=O)O | 
 | 547 nM | 16 nM | CC(C)CS(=O)(=O)n1ccc2c(-c3ccccc3)cc(N3CCN(C)CC3)nc21 | 35
10 µg/mL |  |  | CC(C)CS(=O)(=O)n1ccc2c(-c3ccc(C(F)(F)F)cc3)cc(N3CCN(C)CC3)nc21.O=S(=O)(O)O | 
 | 86 nM | 290 nM | CC(C)CS(=O)(=O)n1ccc2c(-c3ccc(OCc4ccccc4)cc3)cc(N3CCN(C)CC3)nc21 | 0.3
 | > 2000 nM | 36 nM | CC(C)CS(=O)(=O)n1ccc2c(-c3cccnc3)cc(N3CCN(C)CC3)nc21 | > 55
 | 640 nM | 12 nM | Cc1cc(-c2cc(N3CCN(C)CC3)nc3c2ccn3S(=O)(=O)CC(C)C)c(C)s1 | 53
 | 205 nM | 7 nM | CC(C)CS(=O)(=O)n1ccc2c(-c3ccc(C#N)cc3)cc(N3CCN(C)CC3)nc21 | 29
 | > 2000 nM | 15 nM | CN1CCN(c2cc(-c3ccc(C(F)(F)F)cc3)c3ccn(S(=O)(=O)C4CCCCC4)c3n2)CC1 | > 133
